Reference: ChEMBL document CHEMBL4831494, “Synthesis and evaluation of FAK inhibitors with a 5-fluoro-7H-pyrrolo[2,3-d]pyrimidine scaffold as anti-hepatocellular carcinoma agents” (Eur J Med Chem, 2021)
The source made the active and inactive calls. The rule behind the calls is not given here.

Columns and labels:
[1] = target: T1, Focal adhesion kinase 1 (Homo sapiens, UniProt Q05397); assay: Inhibition of FAK (unknown origin) using Poly(Glu,Tyr) and ATP as substrate measured after 40 mins by Kinase-Glo Plus luminescence assay
Target sequence in this assay (Q05397 whole entry): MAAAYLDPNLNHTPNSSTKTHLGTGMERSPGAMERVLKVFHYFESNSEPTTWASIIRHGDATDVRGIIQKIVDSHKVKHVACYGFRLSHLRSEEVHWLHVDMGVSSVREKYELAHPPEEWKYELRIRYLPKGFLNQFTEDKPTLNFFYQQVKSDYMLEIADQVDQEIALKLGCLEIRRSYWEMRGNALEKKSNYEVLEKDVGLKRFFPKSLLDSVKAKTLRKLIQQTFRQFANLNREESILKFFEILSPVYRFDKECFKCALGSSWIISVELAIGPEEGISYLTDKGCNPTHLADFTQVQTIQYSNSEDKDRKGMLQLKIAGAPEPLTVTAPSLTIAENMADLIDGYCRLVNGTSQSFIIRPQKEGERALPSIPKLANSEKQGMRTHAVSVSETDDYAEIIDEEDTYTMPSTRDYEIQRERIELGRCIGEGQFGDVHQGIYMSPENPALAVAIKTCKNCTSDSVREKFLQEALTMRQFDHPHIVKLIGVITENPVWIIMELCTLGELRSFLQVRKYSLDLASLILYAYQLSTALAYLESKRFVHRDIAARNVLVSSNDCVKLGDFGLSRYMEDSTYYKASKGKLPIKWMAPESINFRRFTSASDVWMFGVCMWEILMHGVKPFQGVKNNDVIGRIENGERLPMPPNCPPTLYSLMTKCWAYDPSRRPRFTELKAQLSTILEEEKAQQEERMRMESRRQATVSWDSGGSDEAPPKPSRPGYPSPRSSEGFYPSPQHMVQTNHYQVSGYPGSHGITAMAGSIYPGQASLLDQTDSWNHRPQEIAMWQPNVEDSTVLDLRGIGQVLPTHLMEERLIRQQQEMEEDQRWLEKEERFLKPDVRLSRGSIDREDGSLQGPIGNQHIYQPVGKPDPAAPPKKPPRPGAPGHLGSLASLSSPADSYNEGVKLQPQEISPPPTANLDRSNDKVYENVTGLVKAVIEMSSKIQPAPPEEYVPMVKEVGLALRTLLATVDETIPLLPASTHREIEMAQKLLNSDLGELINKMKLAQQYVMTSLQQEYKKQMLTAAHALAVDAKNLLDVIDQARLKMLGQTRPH

[2] = cells; conditions: Homo sapiens, YY-8103, 48 h
[3] = test system: SMMC-7721; assay: cells; conditions: Homo sapiens, SMMC-7721, 48 h
[4] = test system: SMMC-7721; assay: Antitumor activity against human […] cells xenografted in BALB/c nude mouse assessed as tumor size at 10 mg/kg, ip administered for 19 days (reference value: 600.8 mm3); type: functional; conditions: time 19 day
Procedure, shortened: (§1)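 Male BALB/c nude mice, six weeks old, inoculated s.c. with 1.0 × 10⁷ SMMC7721 cells. Dosing began at mean tumour 25e35 mm³; five randomized groups, n = 8. Solvent DMSO/propylene glycol/PBS 2:5:3 (vehicle 1.0 mL/kg), all given i.p. every 3 days. Tumour size (calipers) and body weight taken before each dose. V = length × width²/2. TGI = [1 − (T−T₀)/(C−C₀)] × 100.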

[5] = Half life in Sprague-Dawley rat at 10 mg/kg, po measured upto 24 hrs by LC-MS/MS analysis; type: ADME, organism-based; conditions: in vivo
Procedure, shortened: (§2)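 Male SD rats, 6e8 weeks, 220 30 g, three per route (p.o. or i.v.). Compound given in DMSO/Solutol/saline (5/10/85). Centrifuged 6800 g for 6 min at 2e8 °C, frozen near −80 °C, analysed by LC-MS/MS. Mean ± SEM, n = 3.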

[6] = Half life in Sprague-Dawley rat at 2 mg/kg, iv measured upto 24 hrs by LC-MS/MS analysis; type: ADME, organism-based; conditions: in vivo; procedure, shortened: as §2
[7] = Tmax in Sprague-Dawley rat at 10 mg/kg, po measured upto 24 hrs by LC-MS/MS analysis; type: ADME, organism-based; conditions: in vivo; procedure, shortened: as §2
[8] = Tmax in Sprague-Dawley rat at 2 mg/kg, iv measured upto 24 hrs by LC-MS/MS analysis; type: ADME, organism-based; conditions: in vivo; procedure, shortened: as §2
[9] = Cmax in Sprague-Dawley rat at 10 mg/kg, po measured upto 24 hrs by LC-MS/MS analysis; type: ADME, organism-based; design: route oral, dose 10 mg/kg, time <=24; conditions: in vivo; procedure, shortened: as §2
[10] = Cmax in Sprague-Dawley rat at 2 mg/kg, iv measured upto 24 hrs by LC-MS/MS analysis; type: ADME, organism-based; design: route intravenous, dose 2 mg/kg, time <=24; conditions: in vivo; procedure, shortened: as §2
[11] = AUC (0 to t) in Sprague-Dawley rat at 10 mg/kg, po measured upto 24 hrs by LC-MS/MS analysis; type: ADME, organism-based; design: route oral, dose 10 mg/kg, time <=24; conditions: in vivo; procedure, shortened: as §2
[12] = AUC (0 to t) in Sprague-Dawley rat at 2 mg/kg, iv measured upto 24 hrs by LC-MS/MS analysis; type: ADME, organism-based; design: route intravenous, dose 2 mg/kg, time <=24; conditions: in vivo
[13] = AUC (0 to infinity) in Sprague-Dawley rat at 10 mg/kg, po by LC-MS/MS analysis; type: ADME, organism-based; design: time infinity, route oral, dose 10 mg/kg; conditions: in vivo; procedure, shortened: as §2
[14] = AUC (0 to infinity) in Sprague-Dawley rat at 2 mg/kg, iv by LC-MS/MS analysis; type: ADME, organism-based; design: route intravenous, time infinity, dose 2 mg/kg; conditions: in vivo; procedure, shortened: as §2
[15] = Volume of distribution at steady state in Sprague-Dawley rat at 2 mg/kg, iv measured upto 24 hrs by LC-MS/MS analysis; type: ADME, organism-based; conditions: in vivo; procedure, shortened: as §2
[16] = MRT (0 to t) in Sprague-Dawley rat at 10 mg/kg, po measured upto 24 hrs by LC-MS/MS analysis; type: ADME, organism-based; conditions: in vivo; procedure, shortened: as §2
[17] = MRT (0 to t) in Sprague-Dawley rat at 2 mg/kg, iv measured upto 24 hrs by LC-MS/MS analysis; type: ADME, organism-based; conditions: in vivo; procedure, shortened: as §2
[18] = MRT (0 to infinity) in Sprague-Dawley rat at 10 mg/kg, po by LC-MS/MS analysis; type: ADME, organism-based; conditions: in vivo; procedure, shortened: as §2
[19] = MRT (0 to infinity) in Sprague-Dawley rat at 2 mg/kg, iv by LC-MS/MS analysis; type: ADME, organism-based; conditions: in vivo; procedure, shortened: as §2
[20] = Oral bioavailability in Sprague-Dawley rat 10 mg/kg measured upto 24 hrs by LC-MS/MS analysis; type: ADME, organism-based; conditions: in vivo; procedure, shortened: as §2
[21] = Acute toxicity in Kunming mouse assessed as body weight at 5 to 200 mg/kg, ip observed for 10 days; type: organism-based; conditions: in vivo, 240 h, dose 5-200 mg/kg, time 10 day
Procedure, shortened: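 Kunming mice (18-22 g), 30 animals in 5 groups of 6 (3 male, 3 female); single intraperitoneal dose of 0, 5, 10, 50 or 200 mg/kg in DMSO/propylene glycol/PBS (2/5/3). Animals observed and weighed daily for 10 days.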

[22] = Toxicity in BALB/c nude mouse assessed as effect on body weight at 10 to 30 mg/kg, ip administered for 19 days; type: organism-based; conditions: in vivo, 456 h, dose 10-30 mg/kg, time 19 day
Procedure, shortened: (§3)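 Six-week-old male BALB/c nude mice bearing subcutaneous SMMC7721 xenografts (1.0 × 10⁷ cells); dosing started at mean tumor 25-35 mm³, n = 8 per group. Ip every 3 days in DMSO/propylene glycol/PBS (2:5:3); vehicle 1.0 mL/kg as negative control. Body weight weighed and deaths recorded every 3 days before each dose, through day 19.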

[23] = test system: SMMC-7721; assay: Antitumor activity against human […] cells xenografted in BALB/c nude mouse assessed as tumor size at 30 mg/kg, ip administered for 19 days (reference value: 600.8 mm3); type: functional; conditions: time 19 day; procedure, shortened: as §1
[24] = test system: SMMC-7721; assay: Antitumor activity against human […] cells xenografted in BALB/c nude mouse assessed as tumor growth inhibition at 30 mg/kg, ip administered for 19 days; type: functional; conditions: SMMC-7721, ip, 456 h, time 19 day, read-out: TGI; procedure, shortened: as §1
[25] = Clearance in Sprague-Dawley rat at 2 mg/kg, iv measured upto 24 hrs by LC-MS/MS analysis; type: ADME, organism-based; conditions: in vivo; procedure, shortened: as §2
[26] = Toxicity in BALB/c nude mouse assessed as animal's mortality at 10 to 30 mg/kg, ip administered for 19 days; type: organism-based; conditions: in vivo, 456 h, dose 10-30 mg/kg, time 19 day; procedure, shortened: as §3
[27] = target: T1, Focal adhesion kinase 1; assay: Inhibition of FAK phosphorylation in human HCC cells assessed as upregulation of FOXO phosphorylation at 30 uM by KEGG analysis; type: cell-based
Target sequence in this assay (Q05397 2-1052 limits assumed): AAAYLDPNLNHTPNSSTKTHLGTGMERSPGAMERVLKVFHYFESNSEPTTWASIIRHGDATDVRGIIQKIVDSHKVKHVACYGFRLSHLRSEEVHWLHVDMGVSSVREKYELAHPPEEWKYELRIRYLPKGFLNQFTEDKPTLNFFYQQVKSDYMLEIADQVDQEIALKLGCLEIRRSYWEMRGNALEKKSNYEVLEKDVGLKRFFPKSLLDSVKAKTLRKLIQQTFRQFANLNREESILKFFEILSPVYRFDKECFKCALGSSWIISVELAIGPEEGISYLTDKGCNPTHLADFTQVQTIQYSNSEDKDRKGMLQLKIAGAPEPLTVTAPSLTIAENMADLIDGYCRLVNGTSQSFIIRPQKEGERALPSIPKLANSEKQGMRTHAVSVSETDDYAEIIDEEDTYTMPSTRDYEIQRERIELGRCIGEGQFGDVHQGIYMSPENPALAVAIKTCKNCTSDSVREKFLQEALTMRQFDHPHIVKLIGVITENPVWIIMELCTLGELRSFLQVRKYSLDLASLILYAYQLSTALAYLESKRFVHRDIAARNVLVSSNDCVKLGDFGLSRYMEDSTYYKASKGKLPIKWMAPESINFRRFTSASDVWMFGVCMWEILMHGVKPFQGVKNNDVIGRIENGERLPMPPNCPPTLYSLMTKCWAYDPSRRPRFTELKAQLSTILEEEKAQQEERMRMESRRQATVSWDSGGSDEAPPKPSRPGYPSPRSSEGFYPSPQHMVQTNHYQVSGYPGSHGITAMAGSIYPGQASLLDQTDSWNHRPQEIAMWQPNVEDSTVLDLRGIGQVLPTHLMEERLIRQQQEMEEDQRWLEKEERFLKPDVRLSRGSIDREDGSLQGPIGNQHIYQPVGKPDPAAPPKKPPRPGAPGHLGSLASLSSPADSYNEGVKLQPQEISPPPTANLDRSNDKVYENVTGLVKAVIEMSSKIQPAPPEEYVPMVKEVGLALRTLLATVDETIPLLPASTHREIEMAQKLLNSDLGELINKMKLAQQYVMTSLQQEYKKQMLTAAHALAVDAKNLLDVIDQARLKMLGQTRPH

[28] = Upregulation of integrin beta1 phosphorylation at Thr788 residue in human HCC cells at 30 uM by KEGG analysis relative to control; type: functional
[29] = target: T1, Focal adhesion kinase 1; assay: Inhibition of FAK phosphorylation in human HCC cells at 30 mg/kg by KEGG analysis
Target sequence in this assay (Q05397 2-1052 limits assumed): as above

[30] = target: T1, Focal adhesion kinase 1; assay: Inhibition of FAK phosphorylation in human HCC cells assessed as reduction in Akt phosphorylation at 30 mg/kg by KEGG analysis
Target sequence in this assay (Q05397 2-1052 limits assumed): as above

[31] = target: T1, Focal adhesion kinase 1; assay: Inhibition of FAK phosphorylation in human HCC cells assessed as reduction in PDK1 phosphorylation at 30 mg/kg by KEGG analysis
Target sequence in this assay (Q05397 2-1052 limits assumed): as above

[32] = target: T1, Focal adhesion kinase 1; assay: Inhibition of FAK phosphorylation in human HCC cells assessed as reduction in mTOR phosphorylation at 30 mg/kg by KEGG analysis
Target sequence in this assay (Q05397 2-1052 limits assumed): as above

[33] = target: T1, Focal adhesion kinase 1; assay: Inhibition of FAK phosphorylation in human HCC cells assessed as reduction in NFkappaB phosphorylation at 30 mg/kg by KEGG analysis
Target sequence in this assay (Q05397 2-1052 limits assumed): as above

[34] = Toxicity in BALB/c nude mouse assessed as animal's mortality at 30 mg/kg, ip measured on day 11; type: organism-based; conditions: in vivo, 264 h, time 11 day; procedure, shortened: as §3
[35] = Toxicity in BALB/c nude mouse assessed as effect on body weight at 30 mg/kg, ip administered for 19 days; type: organism-based; conditions: in vivo, 456 h, time 19 day; procedure, shortened: as §1

For `COc1cccc(Nc2nc(NCc3cccnc3N(C)S(C)(=O)=O)c3c(F)c[nH]c3n2)c1C`, the IC50 [1] was 76 nM, the IC50 [2] was > 100 µM and the IC50 [3] was > 100 µM.
For `CN(c1ncccc1CNc1nc(Nc2ccc(F)c(Cl)c2)nc2[nH]cc(F)c12)S(C)(=O)=O`, the IC50 [1] was 41 nM, the IC50 [2] was 82.5 µM and the IC50 [3] was > 100 µM.
In the case of `CN(c1ncccc1CNc1nc(Nc2ccc3c(c2)CC(=O)N3)nc2[nH]cc(F)c12)S(C)(=O)=O`, the IC50 [1] is reported as 22 nM, the IC50 [2] is reported as 24.1 µM and the IC50 [3] is reported as 73.2 µM.
Compound `CN(c1ncccc1CNc1nc(Nc2ccc3c(c2)CC(=O)N3)nc2[nH]cc(Cl)c12)S(C)(=O)=O` has an IC50 [1] of 21 nM, an IC50 [2] of 13.2 µM and an IC50 [3] of 21.9 µM.
In the case of `CN(c1ncccc1CNc1nc(Nc2ccc(N3CCOCC3)cc2)nc2[nH]cc(F)c12)S(C)(=O)=O`, the IC50 [1] is reported as 26 nM, the IC50 [2] is reported as > 100 µM and the IC50 [3] is reported as > 100 µM.
For `CN(c1ncccc1CNc1nc(Nc2ccc(F)cc2)nc2[nH]cc(F)c12)S(C)(=O)=O`, the IC50 [1] was 38 nM, the IC50 [2] was > 100 µM and the IC50 [3] was 27.9 µM.
With `Cc1cc2c(NCc3cccnc3N(C)S(C)(=O)=O)nc(Nc3ccc4c(c3)CC(=O)N4)nc2[nH]1` the IC50 [1] was 12000 nM, the IC50 [2] was > 100 µM and the IC50 [3] was > 100 µM.
With `CN(c1ncccc1CNc1nc(Nc2ccccc2)nc2[nH]cc(F)c12)S(C)(=O)=O` the IC50 [1] was 32 nM, the IC50 [2] was > 100 µM and the IC50 [3] was > 100 µM.
`CN(c1ncccc1CNc1nc(Nc2ccc3c(c2)CC(=O)N3)nc2[nH]ncc12)S(C)(=O)=O` gave an IC50 [1] of 206 nM.
`CNC(=O)c1ccccc1Nc1nc(Nc2cccc(NC(C)=O)c2)nc2[nH]cc(F)c12` gave an Activity [4] of 348.3 mm3, an IC50 [1] of 12 nM and a half-life [5] of 219 min. It also gave a half-life [6] of 87.6 min, a Tmax [7] of 4.67 h and a Tmax [8] of 4.8 min. The Cmax [9] was 15.4 ng/mL, the Cmax [10] was 5020 ng/mL and the AUC(0-t) at 24 h [11] was 95.5 ng·h/mL. For the same compound, the AUC(0-t) at 24 h [12] was 2300 ng·h/mL, the AUC(0-inf) [13] was 119 ng·h/mL and the AUC(0-inf) [14] was 2300 ng·h/mL. The Vdss [15] was 1842.6 mL/kg, the MRT last at 24 h [16] was 4.54 h and the MRT last at 24 h [17] was 30.6 min. For the same compound, the MRT inf [18] was 6.62 h, the MRT [19] was 31.8 min and the bioavailability [20] was 0.83%. For the same compound, the Activity [21] was “Non-Toxic”, the Activity [22] was “Non-Toxic” and the Activity [23] was 153.5 mm3. For the same compound, the inhibition in vivo at 30 mg/kg [24] was 78.6%, the CL [25] was 869.41 mL/h/kg and the Activity [26] was “Non-Toxic”. The inhibition [27] was “Active”, the “fold change (FC)” value [28] was 2.82 and the IC50 [2] was 2.39 µM. For the same compound, the IC50 [3] was 10.1 µM, the inhibition [29] was “Active” and the inhibition [30] was “Active”. For the same compound, the inhibition [31] was “Active”, the inhibition [32] was “Active” and the inhibition [33] was “Active”.
For `CN(c1ncccc1CNc1nc(Nc2cccc(CN)c2)nc2[nH]cc(F)c12)S(C)(=O)=O`, the IC50 [1] was 2100 nM, the IC50 [2] was > 100 µM and the IC50 [3] was > 100 µM.
In the case of `CNC(=O)c1ccccc1Nc1nc(Nc2cccc(CNC(C)=O)c2)nc2[nH]cc(F)c12`, the IC50 [1] is reported as 14 nM, the IC50 [2] is reported as 1.06 µM and the IC50 [3] is reported as 18.7 µM.
In the case of `CN(c1ncccc1CNc1nc(Nc2ccc3c(c2)CC(=O)N3)ncc1C(F)(F)F)S(C)(=O)=O` [PF-00562271], the Activity [34] is reported as “Toxic”, the Activity [23] is reported as 295.9 mm3 and the inhibition in vivo at 30 mg/kg [24] is reported as 54.1%. The Activity [35] was “Non-Toxic”.
